Results reported in ChEMBL document CHEMBL4368913, “Design, Synthesis, and Biological Evaluation of 6-Substituted Thieno[3,2- d]pyrimidine Analogues as Dual Epidermal Growth Factor Receptor Kinase and Microtubule Inhibitors” (J Med Chem, 2019).

Assays:
[1] = biological target: T1, Vascular endothelial growth factor receptor 2 (Homo sapiens, UniProt P35968); test: Inhibition of VEGFR2 (unknown origin)
[2] = system: RS4-11; test: Antiproliferative activity against human RS4:11 cells after 72 hrs by MTT assay; type: functional, cell-based; details: RS4-11, 72 h
Outline: (§1)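 Cells in medium with 10% FBS, seeded at 8×10^3 per well, 18 h at 37 °C, 5% CO2, then graded compound concentrations (DMSO ≤0.25%) for 72 h. Viability by MTT. […] Mean ± SE of dose-response curves from at least three independent experiments.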

[3] = system: HeLa; test: Antiproliferative activity against human HeLa cells after 72 hrs by MTT assay; type: functional, cell-based
[4] = system: Jurkat; test: Antiproliferative activity against human Jurkat cells after 72 hrs by MTT assay; type: functional, cell-based; outline: as §1
[5] = biological target: Tubulin (Bos taurus) (UniProt Q6B856+Q862L2+Q862F3); test: Inhibition of [3H]-colchicine binding to bovine brain tubulin at 1 to 5 uM after 20 mins relative to control
Outline: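 Colchicine-binding inhibition in mixtures of 1 μM tubulin, 5 μM [3H]colchicine and test compound at 1 or 5 μM.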

[6] = system: A549; test: Antiproliferative activity against human A549 cells after 72 hrs by MTT assay; type: functional, cell-based; details: A549, 72 h
[7] = biological target: Epidermal growth factor receptor (Homo sapiens, UniProt P00533); test: Inhibition of wild type EGFR (unknown origin) by bioluminescent ADP-glo kinase assay
[8] = system: HT-29; test: Antiproliferative activity against human HT-29 cells after 72 hrs by MTT assay; type: functional, cell-based; details: HT-29, 72 h
[9] = biological target: Tubulin (Bos taurus, UniProt Q6B856+Q862L2+Q862F3); test: Inhibition of bovine brain tubulin polymerization after 20 mins
Outline: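 Bovine brain tubulin (10 μM) preincubated with varying compound concentrations in 0.8 M monosodium glutamate, pH 6.6, at 30 °C, then chilled to 0 °C. 0.4 mM GTP added, mixtures warmed to 30 °C, assembly followed by turbidity at 350 nm.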

[10] = biological target: T1, Vascular endothelial growth factor receptor 2; test: Inhibition of wild type VEGFR2 (unknown origin) by bioluminescent ADP-glo kinase assay

Chain of Epidermal growth factor receptor (P00533 whole entry): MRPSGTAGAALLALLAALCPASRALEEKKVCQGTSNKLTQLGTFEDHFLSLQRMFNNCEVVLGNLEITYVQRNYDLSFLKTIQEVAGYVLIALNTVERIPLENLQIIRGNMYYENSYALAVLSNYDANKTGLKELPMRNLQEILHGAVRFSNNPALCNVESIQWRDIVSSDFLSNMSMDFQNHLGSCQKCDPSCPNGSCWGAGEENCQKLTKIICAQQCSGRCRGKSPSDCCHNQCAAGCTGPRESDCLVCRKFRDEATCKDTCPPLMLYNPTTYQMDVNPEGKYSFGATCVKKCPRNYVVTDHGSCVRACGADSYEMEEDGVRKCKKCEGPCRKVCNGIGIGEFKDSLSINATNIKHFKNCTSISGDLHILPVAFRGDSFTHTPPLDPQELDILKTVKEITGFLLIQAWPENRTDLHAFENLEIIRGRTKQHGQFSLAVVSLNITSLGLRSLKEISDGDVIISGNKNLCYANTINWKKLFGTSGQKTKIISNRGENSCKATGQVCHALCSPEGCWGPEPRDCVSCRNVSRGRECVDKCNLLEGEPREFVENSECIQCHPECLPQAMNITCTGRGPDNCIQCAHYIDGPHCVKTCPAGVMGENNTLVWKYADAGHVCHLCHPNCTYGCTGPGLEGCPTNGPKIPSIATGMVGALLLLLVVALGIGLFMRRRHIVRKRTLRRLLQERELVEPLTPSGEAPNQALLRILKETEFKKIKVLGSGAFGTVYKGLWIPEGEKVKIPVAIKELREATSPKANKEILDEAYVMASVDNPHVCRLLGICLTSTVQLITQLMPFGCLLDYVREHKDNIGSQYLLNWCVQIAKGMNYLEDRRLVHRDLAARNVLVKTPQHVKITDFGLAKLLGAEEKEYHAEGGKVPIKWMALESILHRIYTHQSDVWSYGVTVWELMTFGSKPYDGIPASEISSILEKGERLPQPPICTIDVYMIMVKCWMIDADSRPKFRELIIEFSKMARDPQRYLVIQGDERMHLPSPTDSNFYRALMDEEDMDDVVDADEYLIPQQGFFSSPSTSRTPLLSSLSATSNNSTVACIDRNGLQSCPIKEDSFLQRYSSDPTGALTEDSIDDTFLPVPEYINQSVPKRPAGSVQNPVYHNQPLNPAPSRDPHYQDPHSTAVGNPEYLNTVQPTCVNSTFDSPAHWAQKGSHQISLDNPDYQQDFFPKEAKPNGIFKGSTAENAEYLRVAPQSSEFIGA
T1 sequence (P35968 whole entry): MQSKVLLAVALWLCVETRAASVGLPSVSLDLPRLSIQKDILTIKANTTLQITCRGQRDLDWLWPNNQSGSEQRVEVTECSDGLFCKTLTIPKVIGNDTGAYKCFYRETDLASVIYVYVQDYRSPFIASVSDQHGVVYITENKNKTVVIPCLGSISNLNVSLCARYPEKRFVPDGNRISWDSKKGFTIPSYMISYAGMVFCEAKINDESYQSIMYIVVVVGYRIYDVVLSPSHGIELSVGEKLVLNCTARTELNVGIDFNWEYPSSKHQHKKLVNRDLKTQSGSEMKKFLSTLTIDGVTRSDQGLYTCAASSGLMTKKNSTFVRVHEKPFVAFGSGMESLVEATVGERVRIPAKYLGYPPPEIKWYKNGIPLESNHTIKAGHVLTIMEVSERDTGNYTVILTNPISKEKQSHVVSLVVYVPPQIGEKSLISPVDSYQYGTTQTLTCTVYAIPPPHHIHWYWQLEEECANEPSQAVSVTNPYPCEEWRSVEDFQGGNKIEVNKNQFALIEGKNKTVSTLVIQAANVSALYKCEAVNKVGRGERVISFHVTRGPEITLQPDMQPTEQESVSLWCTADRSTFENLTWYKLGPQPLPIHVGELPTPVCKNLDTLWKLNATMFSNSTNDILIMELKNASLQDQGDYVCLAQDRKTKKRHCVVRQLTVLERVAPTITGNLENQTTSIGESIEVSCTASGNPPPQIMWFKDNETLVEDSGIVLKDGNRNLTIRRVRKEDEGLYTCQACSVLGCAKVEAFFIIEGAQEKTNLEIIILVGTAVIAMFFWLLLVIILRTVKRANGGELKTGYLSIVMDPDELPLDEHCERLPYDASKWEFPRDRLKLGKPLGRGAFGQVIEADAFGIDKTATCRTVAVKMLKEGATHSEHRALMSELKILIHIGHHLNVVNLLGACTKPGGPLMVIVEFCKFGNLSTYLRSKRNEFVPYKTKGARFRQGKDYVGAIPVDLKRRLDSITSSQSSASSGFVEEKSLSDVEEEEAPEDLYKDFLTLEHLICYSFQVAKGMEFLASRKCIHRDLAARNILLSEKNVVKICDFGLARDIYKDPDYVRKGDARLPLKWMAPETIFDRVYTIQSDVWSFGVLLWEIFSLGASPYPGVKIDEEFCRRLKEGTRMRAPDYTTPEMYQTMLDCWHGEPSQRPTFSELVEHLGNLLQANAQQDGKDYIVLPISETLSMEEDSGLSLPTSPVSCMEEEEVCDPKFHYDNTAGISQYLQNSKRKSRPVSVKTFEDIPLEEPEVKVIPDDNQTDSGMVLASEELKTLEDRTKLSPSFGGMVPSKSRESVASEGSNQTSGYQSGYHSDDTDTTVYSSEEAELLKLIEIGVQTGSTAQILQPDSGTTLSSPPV

SMILES	IC50 [1]	IC50 [2]	IC50 [3]	IC50 [4]	inhibition [5]	IC50 [6]	IC50 [7]	IC50 [8]	IC50 [9]	IC50 [10]
c1ccc(-c2cc3ncnc(Nc4ccc5[nH]ccc5c4)c3s2)cc1	80 nM	–	–	–	–	–	–	–	–	–
COc1ccc(/C=C\c2cc(OC)c(OC)c(OC)c2)cc1O [COMBRETASTATIN A4]	–	1 nM	–	–	–	–	–	–	–	–
COc1ccc(-c2cc3ncnc(Nc4cc(OC)c(OC)c(OC)c4)c3s2)cc1	–	4 nM	170 nM	5 nM	31%	430 nM	52 nM	60 nM	2800 nM	> 1000 nM
COc1cc(Nc2ncnc3cc(-c4cccs4)sc23)cc(OC)c1OC	–	360 nM	1700 nM	80 nM	–	5100 nM	2.5 nM	210 nM	18000 nM	> 1000 nM
COc1cc(Nc2ncnc3cc(-c4ccc([N+](=O)[O-])cc4)sc23)cc(OC)c1OC	–	1300 nM	4900 nM	2000 nM	–	1100 nM	–	6300 nM	–	–
COc1cc(Nc2ncnc3cc(-c4ccccc4)sc23)cc(OC)c1OC	–	260 nM	170 nM	10 nM	–	2300 nM	23 nM	350 nM	10000 nM	> 1000 nM
COc1cc(Nc2ncnc3cc(-c4ccc(I)cc4)sc23)cc(OC)c1OC	–	170 nM	280 nM	300 nM	35%	770 nM	10 nM	250 nM	2500 nM	> 1000 nM
